Results taken from ChEMBL document CHEMBL1149770, “Synthesis and antimicrobial studies of novel dichlorofluorophenyl containing aminotriazolothiadiazines” (2008).
In brackets after ≈: the same amount, converted by molar mass.

Experiments:
[1] = tested on: Pseudomonas aeruginosa; assay: Antibacterial activity against Pseudomonas aeruginosa ATCC 27853 assessed as inhibition zone diameter after 24 hrs […]; format: functional
Outline: (§1)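 Disc diffusion on nutrient agar. Inoculum 1-2 × 10^7 c.f.u/ml (0.5 McFarland) spread over the plate surface. Sterile 6.25 mm filter-paper discs soaked in a known concentration of compound. Solvent and growth controls included. Plates incubated inverted 24 h at 37 °C, then inhibition zone diameter measured in mm. Ciprofloxacin reference.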

[2] = tested on: Aspergillus flavus; assay: Antifungal activity against Aspergillus flavus assessed as inhibition zone diameter […] by agar dilution method; format: functional
Outline: (§2)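 Compounds in DMSO placed in punched wells on Sabouraud agar (peptone, glucose, agar, pH 5.7) lawned with saline spore suspension. Plates pre-dried 1 h at 37 °C. Controls in triplicate, incubation at 37 °C for 3-4 days, then inhibition zone diameter read in mm. Amphotericin B reference.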

[3] = tested on: Trichophyton mentagrophytes; assay: Antifungal activity against Trichophyton mentagrophytes after 48 hrs […]; format: functional
[4] = tested on: Escherichia coli; assay: Antibacterial activity against Escherichia coli ATCC 25922 after 24 hrs by broth dilution technique; format: functional; settings: ATCC 25922, 24 h
Outline: (§3)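 MIC by broth dilution in nutrient broth with logarithmic serial twofold dilutions of compound. Inoculum approx. 5×10^5 c.f.u actively dividing bacteria. Incubated 24 h at 37 °C, growth monitored visually and spectrophotometrically. MIC taken as the lowest concentration (highest dilution) arresting growth. Ciprofloxacin reference.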

[5] = tested on: Trichophyton mentagrophytes; assay: Antifungal activity against Trichophyton mentagrophytes assessed as inhibition zone diameter […] by agar dilution method; format: functional; outline: as §2
[6] = tested on: Staphylococcus aureus; assay: Antibacterial activity against Staphylococcus aureus ATCC 25923 after 24 hrs by broth dilution technique; format: functional; settings: ATCC 25923, 24 h; outline: as §3
[7] = tested on: Candida albicans; assay: Antifungal activity against Candida albicans after 48 hrs […]; format: functional
[8] = tested on: Streptococcus pyogenes; assay: Antibacterial activity against Streptococcus pyogenes after 24 hrs by broth dilution technique; format: functional; outline: as §3
[9] = tested on: Pseudomonas aeruginosa; assay: Antibacterial activity against Pseudomonas aeruginosa ATCC 27853 after 24 hrs by broth dilution technique; format: functional; settings: ATCC 27853, 24 h; outline: as §3
[10] = tested on: Candida albicans; assay: Antifungal activity against Candida albicans assessed as inhibition zone diameter […] by agar dilution method; format: functional; outline: as §2
[11] = tested on: Klebsiella pneumoniae; assay: Antibacterial activity against Klebsiella pneumoniae assessed as inhibition zone diameter after 24 hrs […]; format: functional; outline: as §1
[12] = tested on: Staphylococcus aureus; assay: Antibacterial activity against Staphylococcus aureus ATCC 25923 assessed as inhibition zone diameter after 24 hrs […]; format: functional; outline: as §1
[13] = tested on: Aspergillus fumigatus; assay: Antifungal activity against Aspergillus fumigatus after 48 hrs […]; format: functional
[14] = tested on: Streptococcus pyogenes; assay: Antibacterial activity against Streptococcus pyogenes assessed as inhibition zone diameter after 24 hrs by disc diffusion method
[15] = tested on: Aspergillus flavus; assay: Antifungal activity against Aspergillus flavus after 48 hrs […]; format: functional
[16] = tested on: Talaromyces marneffei; assay: Antifungal activity against Penicillium marneffei assessed as inhibition zone diameter […] by agar dilution method; format: functional; outline: as §2
[17] = tested on: Klebsiella pneumoniae; assay: Antibacterial activity against Klebsiella pneumoniae after 24 hrs by broth dilution technique; format: functional; outline: as §3
[18] = tested on: Talaromyces marneffei; assay: Antifungal activity against Penicillium marneffei after 48 hrs […]; format: functional
[19] = tested on: Aspergillus fumigatus; assay: Antifungal activity against Aspergillus fumigatus assessed as inhibition zone diameter […] by agar dilution method; format: functional; outline: as §2

| SMILES | inhibition zone (IZ) [1] [mm] | inhibition zone (IZ) [2] [mm] | MIC [3] [µg/mL] | MIC [4] [µg/mL] | inhibition zone (IZ) [5] [mm] | MIC [6] [µg/mL] | MIC [7] [µg/mL] | MIC [8] [µg/mL] | MIC [9] [µg/mL] | inhibition zone (IZ) [10] [mm] | inhibition zone (IZ) [11] [mm] | inhibition zone (IZ) [12] [mm] | MIC [13] [µg/mL] | inhibition zone (IZ) [14] [mm] | MIC [15] [µg/mL] | inhibition zone (IZ) [16] [mm] | MIC [17] [µg/mL] | MIC [18] [µg/mL] | inhibition zone (IZ) [19] [mm] |
| --- | --- | --- | --- | --- | --- | --- | --- | --- | --- | --- | --- | --- | --- | --- | --- | --- | --- | --- | --- |
| Cc1cccc(C)c1NC1=Nn2c(nnc2-c2cc(F)c(Cl)cc2Cl)SC1 | 15 | 24 | 6.25 (≈ 14.8 µM) | 12.5 (≈ 29.6 µM) | 19 | 6.25 (≈ 14.8 µM) | 12.5 (≈ 29.6 µM) | 6.25 (≈ 14.8 µM) | 6.25 (≈ 14.8 µM) | 15 | 12 | 23 | 25 (≈ 59.2 µM) | 21 | 6.25 (≈ 14.8 µM) | 12 | 12.5 (≈ 29.6 µM) | 12.5 (≈ 29.6 µM) | 10 |
| Nn1c(SCC(=O)Nc2ccc(Cl)cc2)nnc1-c1cc(F)c(Cl)cc1Cl | 18 | 10 | 25 (≈ 56 µM) | 12.5 (≈ 28 µM) | 8 | 12.5 (≈ 28 µM) | 12.5 (≈ 28 µM) | 25 (≈ 56 µM) | 12.5 (≈ 28 µM) | 12 | 12 | 17 | 12.5 (≈ 28 µM) | 10 | 25 (≈ 56 µM) | 17 | 12.5 (≈ 28 µM) | 12.5 (≈ 28 µM) | 15 |
| Cc1ccc(NC(=O)CSc2nnc(-c3cc(F)c(Cl)cc3Cl)n2N)cc1 | 31 | 22 | 6.25 (≈ 14.7 µM) | 6.25 (≈ 14.7 µM) | 18 | 6.25 (≈ 14.7 µM) | 6.25 (≈ 14.7 µM) | 6.25 (≈ 14.7 µM) | 6.25 (≈ 14.7 µM) | 18 | 20 | 25 | 6.25 (≈ 14.7 µM) | 22 | 6.25 (≈ 14.7 µM) | 23 | 6.25 (≈ 14.7 µM) | 6.25 (≈ 14.7 µM) | 20 |
| COc1ccc(NC2=Nn3c(nnc3-c3cc(F)c(Cl)cc3Cl)SC2)cc1 | 15 | 18 | 12.5 (≈ 29.5 µM) | > 100 | 13 | 6.25 (≈ 14.7 µM) | 6.25 (≈ 14.7 µM) | 12.5 (≈ 29.5 µM) | 25 (≈ 58.9 µM) | 19 | 12 | 22 | 12.5 (≈ 29.5 µM) | 16 | 6.25 (≈ 14.7 µM) | – | 12.5 (≈ 29.5 µM) | > 100 | 12 |
| Fc1cc(-c2nnc3n2N=C(Nc2cc(Cl)c(Cl)cc2Cl)CS3)c(Cl)cc1Cl | 32 | 23 | 6.25 (≈ 12.6 µM) | 6.25 (≈ 12.6 µM) | 18 | 6.25 (≈ 12.6 µM) | 6.25 (≈ 12.6 µM) | 6.25 (≈ 12.6 µM) | 6.25 (≈ 12.6 µM) | 20 | 20 | 24 | 6.25 (≈ 12.6 µM) | 23 | 6.25 (≈ 12.6 µM) | 24 | 6.25 (≈ 12.6 µM) | 6.25 (≈ 12.6 µM) | 19 |
| Fc1cc(-c2nnc3n2N=C(Nc2ccccc2C(F)(F)F)CS3)c(Cl)cc1Cl | 30 | 21 | 6.25 (≈ 13.5 µM) | 6.25 (≈ 13.5 µM) | 17 | 6.25 (≈ 13.5 µM) | 6.25 (≈ 13.5 µM) | 6.25 (≈ 13.5 µM) | 6.25 (≈ 13.5 µM) | 18 | 21 | 22 | 6.25 (≈ 13.5 µM) | 23 | 6.25 (≈ 13.5 µM) | 21 | 6.25 (≈ 13.5 µM) | 6.25 (≈ 13.5 µM) | 21 |
| Cc1ccc(NC2=Nn3c(nnc3-c3cc(F)c(Cl)cc3Cl)SC2)c(C)c1 | 18 | 15 | 12.5 (≈ 29.6 µM) | 12.5 (≈ 29.6 µM) | 12 | > 100 | 25 (≈ 59.2 µM) | 12.5 (≈ 29.6 µM) | 12.5 (≈ 29.6 µM) | 8 | 14 | – | 25 (≈ 59.2 µM) | 11 | 12.5 (≈ 29.6 µM) | – | 12.5 (≈ 29.6 µM) | > 100 | 9 |
| CCOc1ccc(NC2=Nn3c(nnc3-c3cc(F)c(Cl)cc3Cl)SC2)cc1 | 15 | 10 | > 100 | > 100 | – | 6.25 (≈ 14.3 µM) | 12.5 (≈ 28.5 µM) | – | 25 (≈ 57 µM) | 12 | 12 | 20 | 12.5 (≈ 28.5 µM) | – | 25 (≈ 57 µM) | 17 | 12.5 (≈ 28.5 µM) | 12.5 (≈ 28.5 µM) | 15 |
| Fc1cc(-c2nnc3n2N=C(Nc2ccc(Cl)cc2Cl)CS3)c(Cl)cc1Cl | – | 8 | 12.5 (≈ 27 µM) | 12.5 (≈ 27 µM) | 11 | > 100 | 12.5 (≈ 27 µM) | – | > 100 | 15 | 17 | – | 6.25 (≈ 13.5 µM) | – | 25 (≈ 54 µM) | 12 | 12.5 (≈ 27 µM) | 12.5 (≈ 27 µM) | 19 |
| Fc1cc(-c2nnc3n2N=C(Nc2ccc(Cl)cc2)CS3)c(Cl)cc1Cl | 32 | 20 | 12.5 (≈ 29.2 µM) | 6.25 (≈ 14.6 µM) | 11 | 6.25 (≈ 14.6 µM) | 6.25 (≈ 14.6 µM) | 6.25 (≈ 14.6 µM) | 6.25 (≈ 14.6 µM) | 16 | 20 | 24 | 6.25 (≈ 14.6 µM) | 25 | 6.25 (≈ 14.6 µM) | 15 | 6.25 (≈ 14.6 µM) | 12.5 (≈ 29.2 µM) | 18 |
